Assay [1] has as its target T1, Muscarinic acetylcholine receptor M4 (Homo sapiens) (UniProt P08173).
T1 sequence (whole entry): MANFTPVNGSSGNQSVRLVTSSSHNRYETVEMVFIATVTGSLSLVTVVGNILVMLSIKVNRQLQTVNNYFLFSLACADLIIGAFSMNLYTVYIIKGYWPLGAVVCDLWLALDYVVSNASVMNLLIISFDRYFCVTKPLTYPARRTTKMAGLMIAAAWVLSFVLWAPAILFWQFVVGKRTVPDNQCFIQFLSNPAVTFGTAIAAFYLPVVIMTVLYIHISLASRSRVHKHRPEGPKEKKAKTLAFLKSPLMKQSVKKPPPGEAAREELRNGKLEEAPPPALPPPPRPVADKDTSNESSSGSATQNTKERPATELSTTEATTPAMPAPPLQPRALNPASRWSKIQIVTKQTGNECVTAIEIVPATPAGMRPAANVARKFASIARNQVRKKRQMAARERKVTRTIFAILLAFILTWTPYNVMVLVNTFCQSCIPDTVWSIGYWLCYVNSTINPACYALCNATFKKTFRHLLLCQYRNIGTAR
In words: Inhibition of radioligand binding to muscarinic M4 receptor at 10 uM. A digest of the protocol: (§1)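 Part of an in vitro radioligand binding panel. Each target was tested against a potent standard radioligand for that site. The read-out was percent inhibition of specific binding, reported as an average value.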

The target in assay [2] is Acetylcholinesterase (Homo sapiens) (UniProt P22303). Nature of the assay: Inhibition of AChE at 10 uM. A digest of the protocol:
as §1

The target of assay [3] is T2, 5-hydroxytryptamine receptor 2C (Homo sapiens) (UniProt P28335).
T2 sequence (whole entry): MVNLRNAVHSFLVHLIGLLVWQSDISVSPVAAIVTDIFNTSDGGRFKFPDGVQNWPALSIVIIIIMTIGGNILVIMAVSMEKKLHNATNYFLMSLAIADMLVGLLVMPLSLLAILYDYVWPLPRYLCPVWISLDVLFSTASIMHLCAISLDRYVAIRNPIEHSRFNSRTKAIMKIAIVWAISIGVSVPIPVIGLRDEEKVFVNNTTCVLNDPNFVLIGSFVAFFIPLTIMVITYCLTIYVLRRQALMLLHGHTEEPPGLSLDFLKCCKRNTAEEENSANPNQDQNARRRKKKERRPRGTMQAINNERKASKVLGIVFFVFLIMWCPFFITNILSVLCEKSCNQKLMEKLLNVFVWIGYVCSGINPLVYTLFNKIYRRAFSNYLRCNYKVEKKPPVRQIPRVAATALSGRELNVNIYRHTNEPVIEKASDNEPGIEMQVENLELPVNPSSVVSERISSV
In words: Inhibition of radioligand binding to 5HT2C at 10 uM. A digest of the protocol:
as §1

For assay [4], the target named is T3, Nischarin (Homo sapiens, UniProt Q9Y2I1). In words: Inhibition of radioligand binding to imidazole receptor 1.
The subject of assay [5] is Hippocampal neuron. In words: Neuroprotective activity in mouse hippocampal neurons assessed as Abeta-induced neuronal apoptosis at 30 uM pre-incubated for 4 hrs before Abeta challenge for 72 hrs by TUNEL assay (reference value: 100%). It is filed as functional. To be noted: Hippocampus. A digest of the protocol:
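Aggregated Aβ (20 μM, 72 h) was applied to primary mouse hippocampal neurons with or without compound at 30 μM. Apoptosis was scored by TUNEL as the percentage of positive nuclei among total nuclei, referred to Aβ alone (100%). Medium-only cells were the negative control and DNase the positive control. n = 4, mean ± SEM, two-tailed Student's test.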

For assay [6], the species on record is Mus musculus. In words: Inhibition of imidazole receptor 2 in mouse hippocampal neurons assessed as reduction in tPA-induced Erk1/2 activation at 30 uM pre-incubated for 4 hrs before tPA stimulation by ELISA. To be noted: Hippocampus. A digest of the protocol:
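Primary mouse hippocampal neurons were stimulated with tPA (20 μg/mL, 1 h) with or without compound at 30 μM. Phospho-Erk1/2 was measured by ELISA with a phospho-specific antibody and normalized to total Erk1/2. Untreated cultures set the lower limit and tPA alone the upper limit.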
For orientation: An ELISA detects its analyte on a solid surface through an enzyme-linked reagent.

The nature of assay [7]: Displacement of [3H]idazoxan from rat cerebral cortex imidazole receptor 2 in presence of 1 uM yohimbine. It is filed as tissue-based.
The target of assay [8] is Kappa-type opioid receptor (Homo sapiens) (UniProt P41145). Nature of the assay: Inhibition of radioligand binding to KOP receptor at 10 uM. A digest of the protocol: as §1
Assay [9] deals with T3, Nischarin. Nature of the assay: Inhibition of radioligand binding to imidazole receptor 1 at 10 uM.

These results are taken from ChEMBL document CHEMBL2176910, “Identification of small molecule inhibitors of amyloid β-induced neuronal apoptosis acting through the imidazoline I(2) receptor” (J Med Chem, 2012).

The structures appear in SMILES notation. Calls of active or inactive are those of the source. The rule behind the calls is not given here.

Chain of Kappa-type opioid receptor (Homo sapiens) (P41145 whole entry): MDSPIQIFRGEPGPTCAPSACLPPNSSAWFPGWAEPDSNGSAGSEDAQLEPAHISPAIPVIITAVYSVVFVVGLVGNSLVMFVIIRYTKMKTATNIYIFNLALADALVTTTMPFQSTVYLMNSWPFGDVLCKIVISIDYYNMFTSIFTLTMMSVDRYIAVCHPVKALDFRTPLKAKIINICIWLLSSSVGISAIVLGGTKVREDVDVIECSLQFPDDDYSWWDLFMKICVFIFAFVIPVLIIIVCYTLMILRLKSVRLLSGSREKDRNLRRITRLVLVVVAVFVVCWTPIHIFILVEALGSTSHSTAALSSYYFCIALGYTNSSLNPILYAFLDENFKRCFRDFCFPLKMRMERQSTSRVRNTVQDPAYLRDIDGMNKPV
Chain of Acetylcholinesterase (Homo sapiens) (P22303 whole entry): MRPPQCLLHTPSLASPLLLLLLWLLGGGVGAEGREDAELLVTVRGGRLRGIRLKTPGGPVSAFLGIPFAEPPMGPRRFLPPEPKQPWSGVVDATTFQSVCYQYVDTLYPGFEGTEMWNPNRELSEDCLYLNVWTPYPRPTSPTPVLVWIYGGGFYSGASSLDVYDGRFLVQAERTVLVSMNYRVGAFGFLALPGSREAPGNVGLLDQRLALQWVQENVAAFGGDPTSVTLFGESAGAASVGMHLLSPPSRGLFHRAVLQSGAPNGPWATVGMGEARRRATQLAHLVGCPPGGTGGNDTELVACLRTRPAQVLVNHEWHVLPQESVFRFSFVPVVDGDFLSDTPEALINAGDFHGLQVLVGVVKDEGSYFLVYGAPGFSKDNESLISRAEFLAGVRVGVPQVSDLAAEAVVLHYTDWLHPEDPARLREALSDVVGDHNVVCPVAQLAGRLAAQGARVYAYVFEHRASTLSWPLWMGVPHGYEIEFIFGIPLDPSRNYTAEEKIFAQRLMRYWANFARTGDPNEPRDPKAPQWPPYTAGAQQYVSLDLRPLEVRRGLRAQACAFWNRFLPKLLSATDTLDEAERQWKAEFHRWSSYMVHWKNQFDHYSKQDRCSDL
T3 sequence (Q9Y2I1 whole entry): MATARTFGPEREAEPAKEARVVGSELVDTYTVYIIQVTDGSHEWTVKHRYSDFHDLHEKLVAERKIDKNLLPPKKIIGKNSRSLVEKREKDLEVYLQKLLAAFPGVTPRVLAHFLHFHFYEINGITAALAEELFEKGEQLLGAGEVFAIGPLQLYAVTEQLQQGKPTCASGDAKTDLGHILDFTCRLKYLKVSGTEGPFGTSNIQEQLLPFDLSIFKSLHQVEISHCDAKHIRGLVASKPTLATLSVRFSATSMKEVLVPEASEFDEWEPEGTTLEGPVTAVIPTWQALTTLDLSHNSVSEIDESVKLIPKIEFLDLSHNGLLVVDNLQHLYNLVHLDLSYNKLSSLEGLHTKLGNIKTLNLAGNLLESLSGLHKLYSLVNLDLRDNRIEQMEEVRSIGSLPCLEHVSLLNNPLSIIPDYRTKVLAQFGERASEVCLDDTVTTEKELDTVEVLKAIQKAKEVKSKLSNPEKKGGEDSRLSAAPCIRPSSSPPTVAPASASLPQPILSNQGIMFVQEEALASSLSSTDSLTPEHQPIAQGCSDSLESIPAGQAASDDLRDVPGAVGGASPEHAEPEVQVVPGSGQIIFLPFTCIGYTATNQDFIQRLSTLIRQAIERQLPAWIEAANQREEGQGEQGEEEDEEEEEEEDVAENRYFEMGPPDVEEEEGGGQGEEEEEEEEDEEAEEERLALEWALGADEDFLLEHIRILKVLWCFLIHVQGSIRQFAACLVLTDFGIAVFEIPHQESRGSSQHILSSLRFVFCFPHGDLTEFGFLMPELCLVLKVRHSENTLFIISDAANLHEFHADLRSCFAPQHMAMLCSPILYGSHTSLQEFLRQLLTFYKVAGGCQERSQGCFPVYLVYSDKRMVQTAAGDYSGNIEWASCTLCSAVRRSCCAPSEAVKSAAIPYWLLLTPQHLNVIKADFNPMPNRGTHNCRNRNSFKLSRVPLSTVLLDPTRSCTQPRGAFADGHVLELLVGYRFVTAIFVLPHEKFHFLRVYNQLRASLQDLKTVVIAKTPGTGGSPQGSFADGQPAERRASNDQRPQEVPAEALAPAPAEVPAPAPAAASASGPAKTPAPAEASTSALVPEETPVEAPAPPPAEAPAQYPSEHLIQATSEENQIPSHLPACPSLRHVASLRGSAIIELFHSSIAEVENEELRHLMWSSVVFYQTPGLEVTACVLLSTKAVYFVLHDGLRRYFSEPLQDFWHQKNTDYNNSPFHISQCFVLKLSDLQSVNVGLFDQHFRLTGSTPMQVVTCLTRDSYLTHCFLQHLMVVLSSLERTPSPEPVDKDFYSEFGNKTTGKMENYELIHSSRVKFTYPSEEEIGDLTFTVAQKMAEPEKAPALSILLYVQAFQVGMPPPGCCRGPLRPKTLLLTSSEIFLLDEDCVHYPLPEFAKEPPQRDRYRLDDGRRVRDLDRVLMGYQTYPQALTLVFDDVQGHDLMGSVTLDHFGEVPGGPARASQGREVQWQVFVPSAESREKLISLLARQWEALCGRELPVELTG

On to `CN(C)C(CN)c1ccccc1Cl` (stereo not given), for which the inhibition in [1], in assay [2], in [3], in [8] and in assay [9] was less than 20% in each case. Moreover, the Ki (commonly the dissociation constant of the complex between target and ligand, obtained from inhibition or displacement) in assay [4] turned out to be 5.2 µM; in assay [7], 14 µM. Besides, in assay [5], the outcome was Active. The “inhibition of tPA-induced Erk1/2 activation (active/inactive call)” value (shortened to “inhibition … (active/inactive call)”) in [6] is “Active”.

Take `CN1CCNC(c2ccccc2)C1` (stereo not given): the inhibition (commonly how much of the control response was suppressed) was less than 20% in [1]; less than 20% in assay [2]; less than 20% in [3]; less than 20% in assay [8]; 36% in [9]. Further, the result in [5] was Active. In assay [6], the “inhibition … (active/inactive call)” value is “Active”. Further, the Ki in assay [7] came to 18 µM.

Regarding `NCC12CCC3CC(CC3C1)C2` (stereo not given), the inhibition in [1], in [2], in assay [3], in [8] and in [9] was less than 20% throughout. Moreover, the outcome in [5] was Active. Also, the “inhibition … (active/inactive call)” value in assay [6] is “Active”. Moreover, the Ki in [7] stood at 26 µM.
